The test system of test [1] is Candida albicans. As to the kind of experiment: Antimicrobial activity against Candida albicans SC5314 dissociated biofilms grown on polyvinylchloride catheter surface at cell density of 10^3 cells/ml at 0.25 to 8 ug/ml by XTT assay. The test is classed as functional, organism-based. In short, it runs like this:
(§1)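 1-cm discs of denture acrylic, PVC catheter or silicone elastomer-coated latex catheter, ethylene-oxide sterilised. Seeded with 1 ml of 1 x 10^6 cells/ml, adhesion 90 min at 37°C, washed, grown 48 h at 37°C in RPMI. Biofilm scraped off, set to 1 x 10^3 or 1 x 10^8 cells/ml, exposed to fluconazole, read by XTT at 490 nm.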
On the technique in general: Tetrazolium dyes change colour on reduction, which living cells bring about.

For test [2], the system named is Candida albicans. The test is described as follows: Antimicrobial activity against Candida albicans FH1 at planktonic cell density of 10^8 cells/ml after 48 hrs by XTT assay. The test is classed as functional. The note with it: FH1, 48 h. In short, it runs like this:
(§2)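 YNB-grown yeast (50 mM glucose, room temperature, shaken, to ~2 x 10^8 cells/ml) washed into MOPS-buffered RPMI 1640 with L-glutamine and set to the stated density. Exposed to twofold serial drug dilutions (1,024 to 0.0313 µg/ml) at 37°C, 48 h (caspofungin 24 h), with drug-free controls. Read-out: XTT (0.5 g/liter) plus 1 µM menadione, formazan at 490 nm.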

Test [3] has as its system Candida albicans. The test is described as follows: Antimicrobial activity against Candida albicans SC5314 dissociated biofilms at cell density of 10^3 cells/ml after 48 hrs by XTT assay. The test is classed as functional. The settings on record: SC5314, 48 h. In short, it runs like this:
(§3)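 Polystyrene-well biofilms (48 h, 37°C) washed, then broken up in 100 µl RPMI by scraping and aspiration. Cells used undiluted (about 2 x 10^8 cells/ml equivalent) or adjusted by A600 against a hemacytometer-calibrated yeast standard curve. Drug exposure at 37°C for 48 h (caspofungin 24 h), then XTT/menadione read at 490 nm.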

The subject of test [4] is Candida albicans. The test is described as follows: Antimicrobial activity against fluconazole-resistant Candida albicans FH5 dissociated biofilms at cell density of 10^3 cells/ml after 48 hrs by XTT assay. Format: functional. The note with it: FH5, 48 h. In short, it runs like this:
as §3

Test [5] concerns Candida albicans. The test is described as follows: Antimicrobial activity against Cdr1, Cdr2 and Mdr1 deficient Candida albicans DSY1050 at planktonic cell density of 10^8 cells/ml after 48 hrs by XTT assay. Format: functional. The note with it: DSY1050, 48 h. In short, it runs like this: as §2
For test [6], the system named is Candida albicans. The test is described as follows: Antimicrobial activity against Chk1 deficient Candida albicans CHK21 at planktonic cell density of 10^8 cells/ml after 48 hrs by XTT assay. The test is classed as functional. The note with it: CHK21, 48 h. The essentials:
as §2

For test [7], the system named is Candida albicans. As to the kind of experiment: Antimicrobial activity against Chk1 deficient Candida albicans CHK21 at planktonic cell density of 10^3 cells/ml after 48 hrs by XTT assay. Format: functional. The settings on record: CHK21, 48 h. In short, it runs like this: as §2
The test system of test [8] is Candida albicans. As to the kind of experiment: Antimicrobial activity against Cdr1, Cdr2 and Mdr1 deficient Candida albicans DSY1050 intact biofilms after 48 hrs by XTT assay. Format: functional. The settings on record: DSY1050, 48 h. The essentials:
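Biofilm seeded at 1 x 10^6 cells/ml in RPMI in polystyrene microtiter wells and grown 48 h at 37°C in a moist chamber. Washed once and drug added to the same well (twofold dilutions, 1,024 to 0.0313 µg/ml) for 48 h at 37°C (caspofungin 24 h). Read-out: XTT/menadione reduction at 490 nm.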

The test system of test [9] is Candida albicans. As to the kind of experiment: Antimicrobial activity against Candida albicans GDH2346 at planktonic cell density of 10^3 cells/ml after 48 hrs by XTT assay. The settings on record: GDH2346, 48 h. The test is classed as functional. In short, it runs like this:
as §2

Test [10] has as its system Candida albicans. As to the kind of experiment: Antimicrobial activity against Candida albicans SC5314 dissociated biofilms grown on polymethylmethacrylate surface at cell density of 10^8 cells/ml at 0.25 to 8 ug/ml by XTT assay. Format: functional, organism-based. In short, it runs like this: as §1
Test [11] concerns Candida albicans. As to the kind of experiment: Antimicrobial activity against Candida albicans planktonic forms. Format: functional. In short, it runs like this:
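Yeast grown in YNB/50 mM glucose at room temperature to about 2 x 10^8 cells/ml, washed, and resuspended in MOPS-buffered RPMI 1640. Tested at 2 x 10^3 cells/ml (standard) or at densities from 1 x 10^3 to 1 x 10^8 cells/ml. Incubated with twofold drug dilutions at 37°C for 48 h (caspofungin 24 h). XTT-menadione read-out at 490 nm.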

For test [12], the system named is Candida albicans. The test is described as follows: Inhibition of metabolic activity in Candida albicans SC5314 at 32 ug/ml. Format: functional. Also on record: scale not given: the % may be the effect or the level left. The essentials:
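SC5314 fluconazole susceptibility tested with or without FK506. Cell suspension, drug and FK506 volumes set to the final concentrations in 200 µl. Incubation at 37°C for 48 h, then metabolic activity by XTT/menadione at 490 nm.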

The subject of test [13] is Candida albicans. The test is described as follows: Antimicrobial activity against Candida albicans disaggregated biofilms. The test is classed as functional. In short, it runs like this: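 Biofilm grown 48 h at 37°C in RPMI (MOPS-buffered) on polystyrene wells from 1 x 10^6 cells/ml, washed, then dissociated by scraping/aspiration in 100 µl. Used undiluted (about 2 x 10^8 cells/ml) or diluted to about 2 x 10^3 cells/ml. Twofold drug dilutions (1,024 to 0.0313 µg/ml) for 48 h at 37°C (caspofungin 24 h). Read-out is XTT/menadione reduction at 490 nm.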

In test [14] the test system is Candida albicans. As to the kind of experiment: Antimicrobial activity against fluconazole-resistant Candida albicans FH5 at planktonic cell density of 10^3 cells/ml after 48 hrs by XTT assay. Format: functional. The settings on record: FH5, 48 h. The essentials: as §2
Test [15] concerns Candida albicans. The test is described as follows: Antimicrobial activity against Chk1 deficient Candida albicans CHK21 dissociated biofilms at cell density of 10^3 cells/ml after 48 hrs by XTT assay. The settings on record: CHK21, 48 h. Format: functional. In short, it runs like this: as §3

Converted amounts (≈) assume the structure as drawn. The source made the active and inactive calls. The rule behind the calls is not given here.

For the compound `OC(Cn1cncn1)(Cn1cncn1)c1ccc(F)cc1F` [FLUCONAZOLE], in [1], the result was Active. In addition, the MIC80 was above 512 mg/L in test [2]; 0.25 mg/L (≈ 0.816 µM) in test [3]; 64 mg/L (≈ 209 µM) in test [4]; above 64 mg/L in test [5]; above 64 mg/L in test [6]; 0.125 mg/L (≈ 0.408 µM) in [7]. Further, the MIC80 in test [8] is above 64 mg/L; in test [9], 2 mg/L (≈ 6.53 µM); in [14], 64 mg/L (≈ 209 µM); in test [15] it was 0.125 mg/L (≈ 0.408 µM). Moreover, in test [10], the result was inactive. The MIC is 2 mg/L (≈ 6.53 µM) in test [11] and 256 mg/L (≈ 836 µM) in test [13]. Moreover, the Activity in test [12] stood at 15%.

Source of the values: ChEMBL document CHEMBL1157378, “Role for cell density in antifungal drug resistance in Candida albicans biofilms” (2007).
